Reference: PMC3925341 (Journal of medicinal chemistry, 2013)
“Also recorded” adds a separate entry of the source.

Experiments:
HeLa cells = test: Sulforhodamine B cytotoxicity assay; format: cell-based; settings: concentrations up to 75 μM, 24 h
[1] = tested on: CUG^exp foci in DM1 cell model (HeLa cells transfected with DMPK-CTG960); test: FISH study of; format: cell-based; settings: 36 h
(CUG)12·MBNL1 = test: SPR-based inhibition of the MBNL1·; format: biochemical; settings: relative to monomeric ligand 2
Outline: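 Biotinylated (CUG)12 was immobilized on a streptavidin SPR chip, with Tween-20 and excess competitor tRNA, in 1X PBS. The chip was preincubated with test compound to steady-state RU over 150 s. MBNL1 (0.65 μM) was then injected with compound held at the same concentration. Maximum RU at 150 s was converted to % (CUG)12 bound, normalized to no compound, and fitted dose-response for apparent IC50. Normalized IC50 = IC50 divided by the number of binding modules. Bivalent effect = normalized IC50 of monomer reference divided by that of dimer. Three experiments.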

[2] = tested on: MBNL1 foci in live DM1 cell model (HeLa cells, DMPK-CTG960 and GFP-MBNL1); test: Time-lapse confocal microscopy of MBNL1 foci in live DM1 model cells; format: cell-based; settings: 50 μM, over 10 h
Outline: (§1)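 Live-cell time-lapse confocal imaging of HeLa cells co-transfected with a DMPK-CTG960 minigene plasmid and a GFP-MBNL1 plasmid. Test compound at 50 μM final. Images were taken just before addition and at 3, 6 and 10 h. Cells were relocated on a gridded dish by DIC. Compound uptake was followed by its acridine fluorescence, and foci by GFP-MBNL1. Untreated cells served as control. Z-stacks of 1 μm slices were taken at 10 h.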

TAMRA-(CUG)6 = test: Steady state fluorescence titration of 5'-TAMRA-; format: binding; settings: for fold decrease in KD compared to 2 (fold greater affinity to (CUG)6): relative to monomeric ligand 2; for KD: TAMRA-(CUG)6, 1X PBS
Outline: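 TAMRA-(CUG)6 was titrated with increasing test compound in 1X PBS, with excitation at 560 nm and emission at 590 nm. Normalized fluorescence intensities were fitted to a binding equation with Fmax and F0 to give KD. Mean ± s.d. of three independent experiments.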

[3] = tested on: DM1 cell model (HeLa cells); test: Cellular and nuclear penetration by acridine fluorescence; format: cell-based; settings: monitored by inherent acridine fluorescence
Outline: as §1

[4] = Solubility in buffer / water
(CUG)12 = test: Optical melting; format: binding; settings: 11 versus 7, same number of linker atoms
CUG repeat = settings: cited from earlier work
[5] = tested on: DM1 cell model (HeLa cells); settings: cited from earlier work
[6] = 20, 35 and 50 μM (any concentration)

Question: With `CNC(=O)c1ccc2nc3ccccc3c(NCCCCNc3nc(N)nc(N)n3)c2c1` [Ligand 2] as the compound, how does the cytotoxicity (HeLa cells) read?
Answer: The cytotoxicity was “less than 20%”.

Question: What about the “(CUG)960 foci dispersion” value [1, 6] of the same compound?
Answer: The value was “no significant foci dispersion”.

Question: For `Nc1nc(N)nc(NCCCCNc2c3ccccc3nc3ccc(C(=O)NCCOCCOCCOCCOCCOCCNC(=O)c4ccc5nc6ccccc6c(NCCCCNc6nc(N)nc(N)n6)c5c4)cc23)n1` [Ligand 13], which “bivalent effect (ratio of normalized IC50 of 2 to that of the dimeric ligand)” value ((CUG)12·MBNL1) is on record?
Answer: The value was 3.

Question: What does the source list for `Nc1nc(N)nc(NCCCCNc2c3ccccc3nc3c(C(=O)NCCCNCCCNCCCNC(=O)c4cccc5c(NCCCCNc6nc(N)nc(N)n6)c6ccccc6nc45)cccc23)n1` [Ligand 9]?
Answer: MBNL1 foci dispersion in live cells [2]: almost complete dispersion; also recorded: gradually dispersing over time; also recorded: almost all the foci are dispersed; also recorded: gradual MBNL1 foci dispersion; fold tighter binder than 10 (TAMRA-(CUG)6; 9 versus 10): 10 fold; fold decrease in KD compared to 2 (fold greater affinity to (CUG)6) (TAMRA-(CUG)6): 206 fold; bivalent effect (ratio of normalized IC50 of 2 to that of the dimeric ligand) ((CUG)12·MBNL1): 133; fold greater inhibition potency than 2 in inhibiting formation of the (CUG)12·MBNL1 complex ((CUG)12·MBNL1): 266 fold; cellular and nuclear penetration [3]: both cell- and nucleus-permeable; also recorded: penetrate the cellular and nuclear membrane; cytotoxicity (HeLa cells): less than 20%; Aqueous solubility [4]: aqueous-soluble; (CUG)960 foci dispersion ([1]; 20 μM, p-value < 0.009): partial foci dispersion; (CUG)960 foci dispersion ([1]; 35 μM, p-value < 0.009): partial foci dispersion; (CUG)960 foci dispersion ([1]; 50 μM): full foci dispersion

Question: For `NCCCNCCCCNCCCN` [spermine, Spermine, reference compound], which “(CUG)960 foci dispersion” value [1, 6] is on record?
Answer: The value was “no significant foci dispersion”.

Question: Which results are given for `Nc1nc(N)nc(NCCCCNc2c3ccccc3nc3ccc(C(=O)NCCCOCCOCCOCCCNC(=O)c4ccc5nc6ccccc6c(NCCCCNc6nc(N)nc(N)n6)c5c4)cc23)n1` [Ligand 12]?
Answer: KD (TAMRA-(CUG)6): close to the monomeric ligand 2; bivalent effect (ratio of normalized IC50 of 2 to that of the dimeric ligand) ((CUG)12·MBNL1): 5

Question: What does the source list for `Nc1nc(N)nc(NCCCCNc2c3ccccc3nc3c(C(=O)NCCNCCNCCNCCNC(=O)c4cccc5c(NCCCCNc6nc(N)nc(N)n6)c6ccccc6nc45)cccc23)n1` [Ligand 10]?
Answer: fold decrease in KD compared to 2 (fold greater affinity to (CUG)6) (TAMRA-(CUG)6): 17 fold; bivalent effect (ratio of normalized IC50 of 2 to that of the dimeric ligand) ((CUG)12·MBNL1): 24

Question: Which “cellular and nuclear penetration” value [3] does the source give for `Nc1nc(N)nc(NCCCCNc2c3ccccc3nc3ccc(C(=O)NCCCNCCCCCCCCNCCCNC(=O)c4ccc5nc6ccccc6c(NCCCCNc6nc(N)nc(N)n6)c5c4)cc23)n1` [Ligand 5] here?
Answer: The value was “cell-permeable and nucleus-permeable”.

Question: And the “Solubility in the buffer used for optical melting (Solution)” value ([4]; N.S. = not sufficiently soluble)?
Answer: Its value is “not fully soluble”.

Question: And the “(CUG)960 foci dispersion” value [1, 6]?
Answer: Its value is “no significant foci dispersion”.

Question: What does the source list for `Nc1nc(N)nc(NCCCCNc2c3ccccc3nc3c(C(=O)NCCNCCNCCNC(=O)c4cccc5c(NCCCCNc6nc(N)nc(N)n6)c6ccccc6nc45)cccc23)n1` [Ligand 11]?
Answer: fold decrease in KD compared to 2 (fold greater affinity to (CUG)6) (TAMRA-(CUG)6): 14 fold; bivalent effect (ratio of normalized IC50 of 2 to that of the dimeric ligand) ((CUG)12·MBNL1): 29; fold higher ΔTm value than 7 ((CUG)12): > 3 fold; (CUG)960 foci dispersion [1, 6]: no significant foci dispersion

Question: For `Nc1nc(N)nc(NCCCCNc2c3ccccc3nc3c(C(=O)NCCOCCOCCOCCOCCOCCNC(=O)c4cccc5c(NCCCCNc6nc(N)nc(N)n6)c6ccccc6nc45)cccc23)n1` [Ligand 8], which “bivalent effect (ratio of normalized IC50 of 2 to that of the dimeric ligand)” value ((CUG)12·MBNL1) is on record?
Answer: Its value is 4.

Question: With `COc1ccc2nc3cc(Cl)ccc3c(NCCCCNc3nc(N)nc(N)n3)c2c1` [Ligand 1] as the compound, how does the “selectivity for CUG repeat relative to a random duplex” value (CUG repeat) read?
Answer: The value was “over 50 fold”.

Question: What about the cell permeability [5] of the same compound?
Answer: The cell permeability was “poor cell permeability”.

Question: With `Nc1nc(N)nc(NCCCCNc2c3ccccc3nc3ccc(C(=O)NCCOCCOCCNC(=O)c4ccc5nc6ccccc6c(NCCCCNc6nc(N)nc(N)n6)c5c4)cc23)n1` [Ligand 7] as the compound, how does the KD (TAMRA-(CUG)6) read?
Answer: Its KD is “close to the monomeric ligand 2”.

Question: And the “bivalent effect (ratio of normalized IC50 of 2 to that of the dimeric ligand)” value ((CUG)12·MBNL1)?
Answer: Its value is 8.
